Activity calls are given as the source filed them. The calls are words filed in the database; no cut-off is given here.

In data set [1] the target is 3-beta-hydroxysteroid-Delta(8),Delta(7)-isomerase (Homo sapiens) (UniProt Q15125). The experiment in a line: Inhibition of delta8,7-isomerase in human HL60 cells assessed as accumulation of zymostenol at 50 uM after 24 hrs by GC/MS analysis. The conditions noted are these: HL-60. It is filed as cell-based. An outline of the steps:
(§1)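 HL-60 cells (1 × 10⁶) in lipid-free HL-60 medium given inhibitor at 50 μM or 1 μM (ethanol blank) for 24 h at 37 °C, 5% CO2. Pellet saponified in 1 M NaOH, 1 h at 70 °C, then TBME microextraction with cholestane internal standard. GC-MS sterol pattern compared with blanks and with AY 9944 and BM 15.766 references.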

Data set [2] deals with T1, 7-dehydrocholesterol reductase (Homo sapiens) (UniProt Q9UBM7).
T1 sequence (whole entry): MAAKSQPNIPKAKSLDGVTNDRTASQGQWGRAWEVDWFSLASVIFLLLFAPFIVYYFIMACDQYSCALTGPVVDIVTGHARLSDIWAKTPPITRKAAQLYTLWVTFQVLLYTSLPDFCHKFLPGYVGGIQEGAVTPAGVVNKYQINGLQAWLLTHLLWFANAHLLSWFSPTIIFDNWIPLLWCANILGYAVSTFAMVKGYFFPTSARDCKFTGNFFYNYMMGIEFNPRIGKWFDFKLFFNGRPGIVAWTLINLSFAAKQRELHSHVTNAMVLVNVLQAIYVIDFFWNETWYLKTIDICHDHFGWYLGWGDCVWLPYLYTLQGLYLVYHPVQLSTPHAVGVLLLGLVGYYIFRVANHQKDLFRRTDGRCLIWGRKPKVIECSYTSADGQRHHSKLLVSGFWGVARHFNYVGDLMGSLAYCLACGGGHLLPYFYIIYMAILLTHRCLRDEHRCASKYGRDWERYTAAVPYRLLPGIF
In words: Inhibition of 7-dehydrocholesterol reductase in human HL60 cells assessed as accumulation of 7-dehydrocholesterol at 50 uM after 24 hrs by GC/MS analysis. The data set is classed as cell-based. The conditions noted are these: HL-60. An outline of the steps:
as §1

The target in data set [3] is T1, 7-dehydrocholesterol reductase (Homo sapiens). The experiment in a line: Inhibition of 7-dehydrocholesterol reductase in human HL60 cells assessed as accumulation of 7-dehydrocholesterol at 1 uM after 24 hrs by GC/MS analysis. It is filed as cell-based. The following applies: HL-60. The essentials: as §1
Data set [4] has as its system Yarrowia lipolytica. In words: Antifungal activity against Yarrowia lipolytica DSM 1345 after 48 hrs. The conditions noted are these: in vivo. It is filed as organism-based. An outline of the steps: (§2)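 MIC against the yeast strains determined according to DIN 58940-84; clotrimazole as positive control.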
Data set [5] has as its system Saccharomyces cerevisiae. In words: Antimicrobial activity against Saccharomyces cerevisiae DSM 1333 after 48 hrs. It is filed as organism-based. The conditions noted are these: in vivo. The essentials:
as §2

Data set [6] has as its system Nakaseomyces glabratus. In words: Antifungal activity against Candida glabrata DSM 11226 after 48 hrs. It is filed as organism-based. The conditions noted are these: in vivo. An outline of the steps: as §2
Data set [7] relates to Yarrowia lipolytica. The experiment in a line: Antifungal activity against Yarrowia lipolytica DSM 1345 after 36 hrs by disc diffusion method. It is filed as organism-based. The conditions noted are these: in vivo. On the technique in general: Agar diffusion results depend on both activity and mobility in agar.
Data set [8] deals with Saccharomyces cerevisiae. The experiment in a line: Antifungal activity against Saccharomyces cerevisiae DSM 1333 after 36 hrs by disc diffusion method. The data set is classed as organism-based. The conditions noted are these: in vivo.
Data set [9] has as its system Nakaseomyces glabratus. In words: Antifungal activity against Candida glabrata DSM 11226 after 36 hrs by disc diffusion method. It is filed as organism-based. The following applies: in vivo.
Data set [10] can be described thus: Antifungal activity against Aspergillus brasiliensis DSM 1988 after 36 hrs by disc diffusion method.
A short description of data set [11]: Antibacterial activity against Streptococcus entericus DSM 14446 after 36 hrs by disc diffusion method.
The nature of data set [12]: Antibacterial activity against Staphylococcus equorum DSM 20675 after 36 hrs by disc diffusion method.
Data set [13] in a line: Antibacterial activity against Pseudomonas antimicrobica DSM 8361 after 36 hrs by disc diffusion method. The following applies: burkholderia gladioli.
The subject of another data set is Escherichia coli. The experiment in a line: Antibacterial activity against Escherichia coli DSM 426 after 36 hrs by disc diffusion method. The following applies: in vivo. It is filed as organism-based.
The subject of the next data set is HL-60. In words: Cytotoxicity against human HL60 cells after 24 hrs by MTT assay. The data set is classed as cell-based. The following applies: HL-60, 24 h. An outline of the steps: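 MTT colorimetric assay on HL-60 promyelocytic leukemia cells (RPMI 1640, 10% FBS, no antibiotics, 37 °C, 5% CO2) as a preliminary screen for unspecific cytotoxicity; cisplatin as reference.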

Data set [14] can be described thus: Antifungal activity against Hyphopichia burtonii DSM 70663 after 36 hrs by disc diffusion method.

Chain of 3-beta-hydroxysteroid-Delta(8),Delta(7)-isomerase (Homo sapiens) (Q15125 whole entry): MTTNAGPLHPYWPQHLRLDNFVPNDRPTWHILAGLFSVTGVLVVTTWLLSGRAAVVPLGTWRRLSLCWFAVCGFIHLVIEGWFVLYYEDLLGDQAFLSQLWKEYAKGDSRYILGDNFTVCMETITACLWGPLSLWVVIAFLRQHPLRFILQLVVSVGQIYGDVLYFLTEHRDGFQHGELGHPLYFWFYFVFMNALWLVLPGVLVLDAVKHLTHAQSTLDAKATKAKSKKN

The term IC50 denotes the concentration that inhibits the measured activity by half. High values mean lower potency, low ones higher potency. Take `COc1ccc(CCN2CCc3cc(O)c(OC)cc3C2)cc1`: the “isomerase inhibition (active/not active)” value in data set [1] was “Active”. In addition, the “7-dehydrocholesterol accumulation (active/not active)” value in data set [2] was “Active”. The “7-DHCR inhibition (active/not active)” value in data set [3] is “Active”. Also, the MIC with Yarrowia lipolytica [4], in the data set on Saccharomyces cerevisiae [5] and against Nakaseomyces glabratus [6] was above 20 µg/mL in each case. Besides, the Activity entry (with Yarrowia lipolytica [7]; with Saccharomyces cerevisiae [8]; in the data set on Nakaseomyces glabratus [9]; in [10]; in [11]; in [12]) was “Non-toxic” throughout. Moreover, the Activity result in data set [13] is “Non-toxic”; with Escherichia coli, “Non-toxic”; in data set [14], “Toxic”. The compound also gave an IC50 in the data set with HL-60 above 50 µM.

Regarding `COc1cc2c(cc1O)CCN(CCc1ccccc1OC)C2`, in [2], the “7-dehydrocholesterol accumulation (active/not active)” value is “Active”. The “7-DHCR inhibition (active/not active)” value in [3] was “inactive”. Moreover, the MIC with Yarrowia lipolytica [4], against Saccharomyces cerevisiae [5] and in the data set on Nakaseomyces glabratus [6] was above 20 µg/mL in each case. Also, the Activity entry (in the data set with Yarrowia lipolytica [7]; in the data set on Saccharomyces cerevisiae [8]; in the data set on Nakaseomyces glabratus [9]; in data set [10]; in data set [11]; in data set [12]) was “Non-toxic” throughout. For the same compound, the Activity entry (in [13]; in the data set on Escherichia coli; in [14]) was “Non-toxic” throughout. This compound yielded an IC50 with HL-60 above 50 µM.

`Clc1ccccc1C(c1ccccc1)(c1ccccc1)n1ccnc1` [CLOTRIMAZOLE]: the MIC against Yarrowia lipolytica [4], against Saccharomyces cerevisiae [5] and against Nakaseomyces glabratus [6] was below 1 µg/mL throughout.

In the case of `Oc1ccc(CCN2CCc3cc(O)ccc3C2)cc1`, the “7-dehydrocholesterol accumulation (active/not active)” value in data set [2] is “Active”. The “7-DHCR inhibition (active/not active)” value in data set [3] is “inactive”. The MIC with Yarrowia lipolytica [4], in the data set on Saccharomyces cerevisiae [5] and against Nakaseomyces glabratus [6] was above 20 µg/mL throughout. Further, the Activity entry (in the data set on Yarrowia lipolytica [7]; in the data set on Saccharomyces cerevisiae [8]; in the data set with Nakaseomyces glabratus [9]; in data set [10]; in data set [11]; in data set [12]) was “Non-toxic” in each case. Besides, the Activity result (in data set [13]; with Escherichia coli; in [14]) was “Non-toxic” throughout. The IC50 in the data set on HL-60 was above 50 µM.

With `COc1cc2c(cc1O)CCN(CCc1ccc(F)cc1)C2`, the “isomerase inhibition (active/not active)” value in data set [1] was “Active”. Also, the “7-dehydrocholesterol accumulation (active/not active)” value in data set [2] was “Active”. The “7-DHCR inhibition (active/not active)” value in data set [3] was “Active”. Moreover, the MIC in the data set on Yarrowia lipolytica [4], in the data set with Saccharomyces cerevisiae [5] and in the data set with Nakaseomyces glabratus [6] was above 20 µg/mL in each case. For the same compound, the Activity result (in the data set on Yarrowia lipolytica [7]; in the data set on Saccharomyces cerevisiae [8]; with Nakaseomyces glabratus [9]; in data set [10]; in [11]; in [12]) was “Non-toxic” throughout. Also, the Activity entry was “Non-toxic” in data set [13], “Non-toxic” with Escherichia coli and “Toxic” in [14]. This compound also had a concentration for half-maximal inhibition (IC50) in the data set with HL-60 above 50 µM.

(Values after ChEMBL document CHEMBL2169759, “A new class of selective and potent 7-dehydrocholesterol reductase inhibitors” (J Med Chem, 2012).)
